The target of test [1] is 5'-AMP-activated protein kinase catalytic subunit alpha-2 (Homo sapiens) (UniProt P54646). Briefly: Inhibition of human AMPKalpha2 assessed as residual activity at 10 uM by KinaseProfiler assay. Summed up: (§1)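 Radioactive phosphorylation assays were run by an outsourced profiling service. Each of 31 human kinases was tested with inhibitor at 10 µM. Residual activity is expressed as a percentage of the mean activity in positive-control wells, which contained all reaction components except inhibitor plus DMSO as solvent control.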

The target of test [2] is Tyrosine-protein kinase Fgr (Homo sapiens) (UniProt P09769). Briefly: Inhibition of human Fgr assessed as residual activity at 10 uM by KinaseProfiler assay. The essentials: as §1
Test [3] has as its target T1, Mitogen-activated protein kinase kinase kinase kinase 2 (Homo sapiens) (UniProt Q12851).
T1 sequence (whole entry): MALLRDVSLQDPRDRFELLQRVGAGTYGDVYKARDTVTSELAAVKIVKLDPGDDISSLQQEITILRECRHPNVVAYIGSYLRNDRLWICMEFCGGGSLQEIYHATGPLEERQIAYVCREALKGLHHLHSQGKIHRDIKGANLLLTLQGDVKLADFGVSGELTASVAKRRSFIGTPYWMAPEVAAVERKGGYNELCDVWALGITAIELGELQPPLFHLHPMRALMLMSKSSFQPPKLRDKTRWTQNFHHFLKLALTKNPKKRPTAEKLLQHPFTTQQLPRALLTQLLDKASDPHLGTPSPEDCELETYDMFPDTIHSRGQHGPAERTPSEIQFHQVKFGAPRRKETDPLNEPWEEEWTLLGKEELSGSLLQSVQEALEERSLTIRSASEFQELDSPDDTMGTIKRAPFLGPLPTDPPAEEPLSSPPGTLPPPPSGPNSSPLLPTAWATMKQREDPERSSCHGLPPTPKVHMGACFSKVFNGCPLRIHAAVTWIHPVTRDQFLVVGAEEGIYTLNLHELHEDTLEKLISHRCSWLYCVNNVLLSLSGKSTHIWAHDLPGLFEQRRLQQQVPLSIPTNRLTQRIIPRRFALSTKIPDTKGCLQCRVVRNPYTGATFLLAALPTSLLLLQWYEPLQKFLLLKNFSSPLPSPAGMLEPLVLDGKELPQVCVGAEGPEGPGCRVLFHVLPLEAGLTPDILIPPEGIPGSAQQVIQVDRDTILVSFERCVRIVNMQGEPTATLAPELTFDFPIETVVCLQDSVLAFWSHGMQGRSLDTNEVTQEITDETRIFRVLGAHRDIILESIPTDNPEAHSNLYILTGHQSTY
The experiment in a line: Inhibition of human GCK assessed as residual activity at 10 uM by KinaseProfiler assay. Summed up:
as §1

The target in test [4] is Glycogen synthase kinase-3 beta (Homo sapiens) (UniProt P49841). Briefly: Inhibition of human GSK3beta assessed as residual activity at 10 uM by KinaseProfiler assay. The essentials:
as §1

Test [5] addresses Mitogen-activated protein kinase 9 (Homo sapiens) (UniProt P45984). The experiment in a line: Inhibition of human JNK2alpha2 assessed as residual activity at 10 uM by KinaseProfiler assay. The essentials: as §1
The target of test [6] is Ribosomal protein S6 kinase alpha-5 (Homo sapiens) (UniProt O75582). Briefly: Inhibition of human MSK1 assessed as residual activity at 10 uM by KinaseProfiler assay. The essentials: as §1
Test [7] concerns the target T2, 3-phosphoinositide-dependent protein kinase 1 (Homo sapiens) (UniProt O15530).
T2 sequence (whole entry): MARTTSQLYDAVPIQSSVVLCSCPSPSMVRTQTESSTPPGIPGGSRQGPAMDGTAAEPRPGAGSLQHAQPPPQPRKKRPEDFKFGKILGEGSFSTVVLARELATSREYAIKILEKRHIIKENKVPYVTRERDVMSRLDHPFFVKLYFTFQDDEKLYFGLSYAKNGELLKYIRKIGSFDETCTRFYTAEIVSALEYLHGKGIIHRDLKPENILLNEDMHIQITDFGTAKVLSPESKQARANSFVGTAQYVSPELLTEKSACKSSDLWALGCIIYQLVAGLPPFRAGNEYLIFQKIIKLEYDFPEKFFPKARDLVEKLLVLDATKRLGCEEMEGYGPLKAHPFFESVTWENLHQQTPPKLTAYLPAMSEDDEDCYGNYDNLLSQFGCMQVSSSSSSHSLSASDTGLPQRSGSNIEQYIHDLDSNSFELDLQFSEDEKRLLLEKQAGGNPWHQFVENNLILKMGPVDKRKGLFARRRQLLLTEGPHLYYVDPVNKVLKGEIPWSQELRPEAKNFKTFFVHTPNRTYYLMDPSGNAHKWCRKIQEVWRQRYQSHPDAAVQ
The experiment in a line: Inhibition of human PDK1 assessed as residual activity at 10 uM by KinaseProfiler assay. The essentials: as §1

In test [8] the target is T3, MAP kinase-activated protein kinase 5 (Homo sapiens) (UniProt Q8IW41).
T3 sequence (whole entry): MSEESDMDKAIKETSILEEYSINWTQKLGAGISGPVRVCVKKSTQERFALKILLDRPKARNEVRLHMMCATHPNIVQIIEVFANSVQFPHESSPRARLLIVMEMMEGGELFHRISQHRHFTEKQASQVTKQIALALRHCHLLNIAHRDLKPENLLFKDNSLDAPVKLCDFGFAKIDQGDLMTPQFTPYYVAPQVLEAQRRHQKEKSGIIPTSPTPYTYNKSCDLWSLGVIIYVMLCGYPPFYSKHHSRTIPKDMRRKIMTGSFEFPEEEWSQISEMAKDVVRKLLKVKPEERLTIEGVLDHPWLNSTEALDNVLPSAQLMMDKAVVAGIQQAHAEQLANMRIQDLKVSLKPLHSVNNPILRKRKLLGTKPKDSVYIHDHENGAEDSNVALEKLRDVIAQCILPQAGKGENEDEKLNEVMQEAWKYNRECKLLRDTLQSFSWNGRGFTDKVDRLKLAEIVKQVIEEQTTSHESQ
The experiment in a line: Inhibition of human PRAK assessed as residual activity at 10 uM by KinaseProfiler assay. The essentials:
as §1

The target of test [9] is T4, Serine/threonine-protein kinase Sgk1 (Homo sapiens) (UniProt O00141).
T4 sequence (whole entry): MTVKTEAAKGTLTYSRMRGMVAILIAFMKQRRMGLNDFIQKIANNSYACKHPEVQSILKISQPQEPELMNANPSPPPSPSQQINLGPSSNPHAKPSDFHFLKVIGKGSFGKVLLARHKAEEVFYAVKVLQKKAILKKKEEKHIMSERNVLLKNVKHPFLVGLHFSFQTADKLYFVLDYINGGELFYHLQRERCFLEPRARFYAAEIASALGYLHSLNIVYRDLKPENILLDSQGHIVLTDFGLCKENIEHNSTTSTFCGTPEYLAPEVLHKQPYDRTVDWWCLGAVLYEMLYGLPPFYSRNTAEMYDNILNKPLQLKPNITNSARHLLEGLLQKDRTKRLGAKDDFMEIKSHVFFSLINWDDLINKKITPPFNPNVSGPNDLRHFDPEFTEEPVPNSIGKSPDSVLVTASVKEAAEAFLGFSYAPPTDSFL
Briefly: Inhibition of human SGK assessed as residual activity at 10 uM by KinaseProfiler assay. Summed up: as §1

Tyrosine-protein kinase Fgr (Homo sapiens), sequence (P09769 2-529 limits assumed): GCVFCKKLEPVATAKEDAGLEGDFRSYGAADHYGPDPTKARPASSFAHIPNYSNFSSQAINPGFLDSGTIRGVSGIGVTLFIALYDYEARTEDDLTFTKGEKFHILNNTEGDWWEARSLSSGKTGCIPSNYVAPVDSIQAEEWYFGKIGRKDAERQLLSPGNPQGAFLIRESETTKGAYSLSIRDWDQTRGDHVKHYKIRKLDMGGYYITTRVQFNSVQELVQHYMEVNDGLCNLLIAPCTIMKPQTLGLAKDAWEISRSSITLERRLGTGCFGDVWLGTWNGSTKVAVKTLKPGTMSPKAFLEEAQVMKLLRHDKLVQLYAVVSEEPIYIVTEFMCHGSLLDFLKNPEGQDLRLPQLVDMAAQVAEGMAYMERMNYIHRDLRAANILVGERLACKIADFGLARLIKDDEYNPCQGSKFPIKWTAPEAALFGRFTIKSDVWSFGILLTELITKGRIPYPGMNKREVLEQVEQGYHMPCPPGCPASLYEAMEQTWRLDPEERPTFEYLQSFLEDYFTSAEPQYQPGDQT
Mitogen-activated protein kinase 9 (Homo sapiens), sequence (P45984 whole entry, looked up): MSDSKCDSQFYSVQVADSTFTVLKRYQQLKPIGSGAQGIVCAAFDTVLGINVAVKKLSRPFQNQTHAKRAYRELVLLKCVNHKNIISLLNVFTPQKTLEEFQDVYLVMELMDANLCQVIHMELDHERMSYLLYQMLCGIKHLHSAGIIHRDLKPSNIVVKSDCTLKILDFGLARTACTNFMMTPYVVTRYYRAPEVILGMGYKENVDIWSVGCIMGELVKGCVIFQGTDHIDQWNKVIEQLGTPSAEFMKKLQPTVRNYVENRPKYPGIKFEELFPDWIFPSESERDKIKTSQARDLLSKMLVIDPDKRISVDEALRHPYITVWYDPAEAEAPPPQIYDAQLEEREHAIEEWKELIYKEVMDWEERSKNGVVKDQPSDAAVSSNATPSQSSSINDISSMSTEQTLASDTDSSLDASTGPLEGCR
Glycogen synthase kinase-3 beta (Homo sapiens), sequence (P49841 whole entry, looked up): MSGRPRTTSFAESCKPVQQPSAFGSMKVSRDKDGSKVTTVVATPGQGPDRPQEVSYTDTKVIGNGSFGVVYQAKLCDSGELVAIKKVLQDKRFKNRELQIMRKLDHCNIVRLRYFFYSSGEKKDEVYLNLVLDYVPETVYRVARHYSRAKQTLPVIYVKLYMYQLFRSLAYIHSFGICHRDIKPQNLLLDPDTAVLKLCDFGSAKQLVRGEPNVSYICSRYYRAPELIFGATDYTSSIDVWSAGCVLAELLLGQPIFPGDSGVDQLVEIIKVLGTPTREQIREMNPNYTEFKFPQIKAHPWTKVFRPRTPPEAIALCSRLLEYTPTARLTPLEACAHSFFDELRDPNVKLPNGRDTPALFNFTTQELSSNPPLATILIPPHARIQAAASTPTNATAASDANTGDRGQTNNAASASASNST
Ribosomal protein S6 kinase alpha-5 (Homo sapiens), sequence (O75582 whole entry, looked up): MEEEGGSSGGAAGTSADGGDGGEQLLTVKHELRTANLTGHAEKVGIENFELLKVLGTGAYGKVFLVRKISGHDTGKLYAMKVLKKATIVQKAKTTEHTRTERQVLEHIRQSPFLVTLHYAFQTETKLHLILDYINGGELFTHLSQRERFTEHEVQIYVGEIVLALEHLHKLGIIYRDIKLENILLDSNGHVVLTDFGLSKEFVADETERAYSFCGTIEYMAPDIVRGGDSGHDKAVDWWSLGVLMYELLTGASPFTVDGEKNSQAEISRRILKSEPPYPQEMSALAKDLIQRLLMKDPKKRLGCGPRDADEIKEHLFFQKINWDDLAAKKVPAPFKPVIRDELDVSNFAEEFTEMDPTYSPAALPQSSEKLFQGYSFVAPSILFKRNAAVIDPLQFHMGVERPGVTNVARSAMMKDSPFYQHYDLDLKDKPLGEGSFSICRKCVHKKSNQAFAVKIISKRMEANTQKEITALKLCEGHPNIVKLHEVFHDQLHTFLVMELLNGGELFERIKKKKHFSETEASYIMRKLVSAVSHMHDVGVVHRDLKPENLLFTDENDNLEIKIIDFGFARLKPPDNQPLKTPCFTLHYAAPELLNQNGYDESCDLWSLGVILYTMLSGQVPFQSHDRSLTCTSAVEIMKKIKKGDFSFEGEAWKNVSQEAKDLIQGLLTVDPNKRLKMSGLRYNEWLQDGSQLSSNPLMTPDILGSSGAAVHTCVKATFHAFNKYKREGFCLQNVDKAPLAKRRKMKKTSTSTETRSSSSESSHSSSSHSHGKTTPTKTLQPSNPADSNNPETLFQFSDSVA
5'-AMP-activated protein kinase catalytic subunit alpha-2 (Homo sapiens), sequence (P54646 whole entry, looked up): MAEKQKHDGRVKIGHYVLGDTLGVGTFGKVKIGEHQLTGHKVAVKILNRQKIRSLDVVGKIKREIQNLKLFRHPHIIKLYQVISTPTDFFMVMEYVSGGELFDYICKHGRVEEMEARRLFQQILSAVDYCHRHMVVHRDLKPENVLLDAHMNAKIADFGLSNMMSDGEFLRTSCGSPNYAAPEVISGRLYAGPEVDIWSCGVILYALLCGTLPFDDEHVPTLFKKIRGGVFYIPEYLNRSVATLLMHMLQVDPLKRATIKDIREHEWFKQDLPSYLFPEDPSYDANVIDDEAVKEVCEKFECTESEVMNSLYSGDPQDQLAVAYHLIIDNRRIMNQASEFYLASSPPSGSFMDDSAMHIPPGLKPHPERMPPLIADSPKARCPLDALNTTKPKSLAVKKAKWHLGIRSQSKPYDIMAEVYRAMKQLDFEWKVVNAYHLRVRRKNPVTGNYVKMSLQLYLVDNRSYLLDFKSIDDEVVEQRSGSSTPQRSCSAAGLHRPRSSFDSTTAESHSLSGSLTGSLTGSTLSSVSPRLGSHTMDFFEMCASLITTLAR

Regarding `CCOC(=O)C1=C(C)N=c2s/c(=C\c3ccc(O)c(O)c3)c(=O)n2C1c1ccc(Cl)cc1` (configuration not stated), the Activity in [1] came out at 65%; in [2] it was 98%; in [3], 87%; in [4], 52%; in test [5] it was 91%; in test [6], 127%. Besides, the Activity in [7] amounted to 78%; in [8], 36%; in test [9], 85%.
As for `CCOC(=O)C1=C(C)N=c2s/c(=C\c3cc(O)c(O)c(O)c3)c(=O)n2C1c1ccc(Cl)cc1` (configuration not stated), the Activity in test [1] was 48%; in [2], 75%; in [3], 87%; in test [4], 51%; in test [5], 92%; in test [6] it was 124%. Besides, the Activity came to 69% in [7], 28% in [8] and 61% in test [9].
`Brc1c(Br)c(Br)c2[nH]nnc2c1Br`: the Activity in test [1] was 83%; in test [2], 102%; in test [3], 92%; in [4], 42%; in test [5], 50%; in test [6], 66%. Moreover, the Activity in [7] is 93%; in test [8], 60%; in test [9] it was 65%.

(Values after ChEMBL document CHEMBL3351625, “Ethyl 2-(benzylidene)-7-methyl-3-oxo-2,3-dihydro-5H-thiazolo[3,2-a]pyrimidine-6-carboxylate analogues as a new scaffold for protein kinase casein kinase 2 inhibitor” (Bioorg Med Chem, 2014).)
